# OXTR potentiate = human OXTR potentiators, primary screen, fluorescence, CHO-OTR cells, Fluo-8 calcium | Oxytocin receptor (Homo sapiens), P30559 | Fluo-8 calcium fluorescence, potentiator mode; 0% = oxytocin EC15, 100% = EC100 | activation, % at 3 µM | actives 0.061% (n = 320,000) | AID 2445, 2010;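 active = activation above that plate's cutoff, the mean activation of tested compounds plus 3 SD, cut at about 6.6% in these data, passing the limit was not always enough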
#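 Replication – single well per compound, singlicate · Assay system – CHO cell line stably expressing human OTR · Timing – 6 min pre-incubation, 100 s read · Measure – normalized max/min fluorescence ratio, % activation · Doses – 3.0 µM, one dose · Detection – Fluo-8 calcium dye fluorescence · Probe or stimulus – oxytocin near EC15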
# TRPN1 ag = zebrafish TRPN1 channel agonists, primary screen, cell-based, HEK293, calcium fluorescence. transient receptor potential cation channel N1 (TRPN1/NompC), Danio rerio. HEK293 zebrafish TRPN1-YFP, Fluo-8 calcium fluorescence; 100% = response to 87 µM carbachol. activation, % at 3 µM. actives 0.18% (n = 220,000);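 active = activation above its plate's cutoff, the mean activation of test wells on that plate plus 3 SD, cut at about 19% in these data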
#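 Assay system: Zebrafish TRPN1-YFP in HEK293 cells | Incubation: Dye loading 1 h at 37 °C, then 30 min room temperature | Measured by: Kinetic Fluo-8 fluorescence, ex 470-495, em 515-575 nm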
# OXTR agonist = human OXTR agonists, primary screen, fluorescence, CHO-OTR cells, Fluo-8 calcium. actives 0.32% (n = 320,000). Fluo-8 calcium fluorescence; normalized: DMSO 0%, oxytocin 100%. AID 2435, 2010. Oxytocin receptor (Homo sapiens), P30559. activation, % at 3 µM;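 active = activation above the mean of all tested compounds plus 3 SD, cutoff set per screening run, cut at about 20% in these data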;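 note: peak over basal fluorescence ratio from a 100 s FLIPR kinetic read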
# TRPML3 ag = human TRPML3 channel agonists, primary screen, cell-based, HEK293 TRPML3-YFP, Fluo-8 calcium fluorescence, 3 µM | Mucolipin-3 (Homo sapiens), Q8TDD5 | 100% = the carbachol control signal | activation, % at 3 µM | actives 0.29% (n = 220,000);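 active = activation above its plate's cutoff, the mean activation of the plate's test wells plus 3 SD, cut at about 12% in these data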
#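 Material: TRPML3-YFP stable HEK293 cells | Dosing: One concentration, 3 µM nominal, 0.3% DMSO | Timing: 125 s total fluorescence read per well | Technique: Fluo-8 calcium dye fluorescence, ex 470-495, em 515-575 nm | Measure: Percent activation from peak-to-basal fluorescence ratio, scaled between DMSO and carbachol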
# V1aR counter = agonists of human V1a receptor, primary screen, counter-screen for OXTR agonist project, fluorescence, CHO-V1R cells. actives 0.25% (n = 320,000). Fluo-8 calcium fluorescence, agonist mode; 0% DMSO, 100% 3 nM vasopressin. activation, % at 3 µM. Vasopressin V1a receptor (Homo sapiens), P37288;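 active = activation above the mean activation of all tested compounds plus 3 SD, per screening run, cut at about 20% in these data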;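 note: signal is peak over basal fluorescence ratio across a 100 second FLIPR read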
# Numbers stand for hits; n = inactive; x = not tested or not shown; + = active, no number. The list is not random: actives were taken first. Their share in the collection is about 0.59%.
SMILES,OXTR potentiate,TRPN1 ag,OXTR agonist,TRPML3 ag,V1aR counter
Nc1ccc2c3c(cccc13)C(=O)N(c1ccccc1)C2=O,x,125,x,111,x
O=C(CN1C(=O)C2C3CC(C(Br)C3Br)C2C1=O)N1CCN(Cc2ccccc2)CC1 (centres undefined),n,27,n,n,n
COc1cc(/C=C2\SC(=S)N(Nc3ccccc3)C2=O)ccc1O,n,24.6,57.6,14.0,24.4
CCCn1nnnc1SCC(=O)NC1CCCC1,n,x,n,x,n
Cc1nc2ccc(NC(=O)CSc3ccccc3)cc2s1,n,x,n,x,n
O=C(O)c1cc2c(cc1Br)OCCCO2,n,19.2,n,n,n
O=C(N/N=C/c1c(O)ccc2ccccc12)c1cccc(C(F)(F)F)c1,n,35,46,15,53
Cc1cc(C)nc(/N=C(\N)Nc2ccc(OCc3ccccc3)cc2)n1,n,111,75,102,77
O=C(Cn1cnc2ccccc21)Nc1ccc2c(c1)OCCCO2,n,x,n,x,n
Cc1ccccc1N1C(=O)c2cccc3c(N(C)CCO)ccc(c23)C1=O,n,26,25,18,24
O=C(Nc1nc(-c2ccc(S(=O)(=O)N3CCOCC3)cc2)cs1)c1ccccc1,n,n,n,n,n
CN(CC(=O)NC(=O)NCc1ccccc1)CC(=O)Nc1ccc(Cl)c(C(F)(F)F)c1,n,x,n,x,n
Brc1ccccc1CN1CCN(Cc2c[nH]c3ccccc23)CC1,n,x,n,x,n
N#CC1=C(N)Oc2cc(O)c(Cl)cc2C1c1ccccc1F (centres undefined),n,x,25,x,n
CC(C)CC1=NN2C(=N)/C(=C\c3coc4ccccc4c3=O)C(=O)N=C2S1,x,n,x,n,x
CC1(c2ccc([N+](=O)[O-])cc2)NC(=O)N(CC(=O)c2ccc3c(c2)OCO3)C1=O (centres undefined),n,x,34,x,23
COc1cc(NC(=O)NCCN2CCN(c3ccc(Cl)cc3)CC2)ccc1C,n,n,22,n,35
O=c1oc2c3c4c(cc2c(C(F)(F)F)c1CCN1CCOCC1)CCCN4CCC3,n,19.9,33.9,n,33.0
CN1CCN(c2ccc(Cl)cc2NC(=O)CN2C(=O)NC(C)(c3ccccc3)C2=O)CC1 (centres undefined),n,x,n,x,n
Cc1ccc2nc(/C(C#N)=C/c3ccc(-c4ccccc4C(=O)O)o3)[nH]c2c1,n,x,39,x,27
COC(=O)C1=C(C)OC(N)=C(C#N)C1c1ccccc1F (centres undefined),n,n,n,n,n
CN(CC(=O)NCc1ccccc1)CC(=O)Nc1ccc(Cl)c(C(F)(F)F)c1,n,x,23,x,21
O=C(CN1C(=O)NC2(CCCCC2)C1=O)N1CCN(c2ncccn2)CC1,n,x,n,x,n
CC1CN(C(=O)CSc2nnc(CNC(=O)c3ccc(S(=O)(=O)N(C)C)cc3)o2)CC(C)O1 (centres undefined),n,x,n,x,n
CC(=O)c1c(C)[nH]c(C(=O)CN2C(=O)NC(C)(c3ccc4c(c3)OCO4)C2=O)c1C (centres undefined),n,x,n,x,n
SMILES,OXTR potentiate,TRPN1 ag,OXTR agonist,TRPML3 ag,V1aR counter
N#Cc1cc(C(=O)c2cc(F)ccc2O)cn(-c2nccs2)c1=O,n,28,135,23,84
Cc1ccc(-c2nc3c(Cl)cc(Cl)cc3c(=O)n2O)cc1,n,x,23,x,66
CC(=O)Nc1cccc(C(=O)/C=C/c2ccc(/C=C/C(=O)c3cccc(NC(C)=O)c3)cc2)c1,n,n,n,n,n
CCN(CC)C(=O)C1c2ccccc2Oc2ccccc21,n,x,48,x,64
COc1ccccc1CNC(=O)CN1C(=O)N(C)C2(CCCCC2)C1=O,n,x,n,x,n
O=C(CCc1nc(-c2ccccc2F)no1)NCCc1ccccc1Cl,n,n,n,n,n
COc1cc([N+](=O)[O-])ccc1NC(=O)Nn1cnnc1,n,x,n,x,n
N#C/C(=C/c1ccc(-c2ccc(S(N)(=O)=O)cc2)o1)c1nc2ccccc2s1,n,n,38,14,51
